Screening data deposited in PubChem BioAssay by several laboratories.
The list is not random: actives were taken first. Their share in the collection is about 3.4%.
VIM-2 inhibitor: inhibitors of Pseudomonas aeruginosa VIM-2 metallo-beta-lactamase; purified VIM-2, nitrocefin hydrolysis, epi-absorbance fluorescence; inhibition, % at 5.6 µM; actives 0.89% (n = 290,000);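 active = inhibition above the mean of all tested compounds plus 3 SD, cutoff set per screening run, cut at about 7.5% in these data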;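 note: red hydrolysis product quenches plate fluorescence so inhibitors raise well fluorescence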
CHT block: inhibits the human high affinity choline transporter | B-score at 10 µM | Q9GZV3 | CHT-expressing cells, membrane potential dye, choline response; active compounds read low | actives 0.86% (n = 310,000) | AID 488975;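 active = B-score over 3 SD under the library average, and starting fluorescence ratio not unusually high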;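 note: choline stimulus applied at its EC90 after an EC20 pre-addition; B-score computed on integrated fluorescence ratio after choline addition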
ANO1 block: inhibitors of mouse TMEM16A calcium-activated chloride channel; normalized B-score (activity score, 25-100; higher = stronger inhibition) at 10 µM; actives 1.2% (n = 310,000); HEK293 TMEM16A/YFP iodide influx fluorescence, ionomycin; Q8BHY3; AID 588511;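 active = ratio plate-corrected score three or more library SD toward inhibition, starting fluorescence score within five deviations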;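 note: score derived from kinetic fluorescence span divided by baseline fluorescence per well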
ANO1 activ: activators or potentiators of mouse TMEM16A chloride channel | actives 0.3% (n = 340,000) | B-score at 10 µM | HEK293 TMEM16A/YFP-H148Q/I152L, iodide quench fluorescence; active compounds read low;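 active = fluorescence-ratio B-score plate-corrected deviation score at least 3 library SD below zero, with starting fluorescence score within 5 deviations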;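 note: channel opened by trigger with iodide after compound preincubation; score built on the fluorescence ratio of max minus min over baseline; more negative score means more quench and so TMEM16A activation or potentiation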
IMP-1 inhibitor: blocks Pseudomonas aeruginosa IMP-1 metallo-beta-lactamase; purified IMP-1, nitrocefin hydrolysis, epi-absorbance fluorescence; inhibition, % at 5.6 µM; actives 0.45% (n = 290,000);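 active = inhibition above the mean plus 3 SD of all compounds in the same screening run, cut at about 4.5% in these data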
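System: purified IMP-1 / Input: IMP-1 dispensed at 0.2 nM / Medium: 50 mM HEPES pH 7.1, 50 µM ZnSO4, 0.05% Brij 35 / Timing: 15 min enzyme–compound preincubation, then 25 min nitrocefin reaction, 25 °C / Technique: plate fluorescence quenching by hydrolysis product, ex 480/em 530 nm / Repeats: singlicate testing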
CHT allo act: allosteric activators of human choline transporter CHT; Q9GZV3; CHT-expressing cells, membrane potential dye, choline EC20; active compounds read high; LV-AA mutant CHT in HEK293 cells; B-score at 10 µM; actives 0.49% (n = 310,000); AID 488977;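 active = initial fluorescence not abnormally high and integrated response B-score, plate-corrected, over 3 SD above library mean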
CHT act confirm: confirmation of human choline transporter (CHT) activators; shares compounds with CHT allo act; actives 91% (n = 2,500); activation, % at 10 µM; CHT-expressing cells, membrane potential dye fluorescence (FDSS); % of choline EC20–EC90 response window; HEK293 expressing CHT LV-AA mutant; choline added at its EC20;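 active = primary screen active, with duplicate mean activation above negative control mean plus 3 SD, cut at about 11% in these data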
HEK293 MP dye: CHT activator counter-screen hit in parental HEK293 cells | actives 62% (n = 2,500) | shares compounds with CHT allo act | membrane potential dye fluorescence (FDSS); measured after EC20 choline addition | AID 623908 | ratio readout change at 10 µM, hits read low;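 active = duplicate-averaged ratio beyond 3 SD from buffer wells, up or down, though filed actives are nearly all decreases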
Numbers stand for hits; i = inactive; nt = no result given.

SMILES	VIM-2 inhibitor	CHT block	ANO1 block	ANO1 activ	IMP-1 inhibitor	CHT allo act	CHT act confirm	HEK293 MP dye
COc1ccc(OC)c(C(c2nnnn2Cc2ccccc2)N2CCN(C3CCCCC3)CC2)c1 (configuration not stated)	i	i	i	i	i	i	10	i
CN(C(=O)COC(=O)/C=C/c1ccc(Cl)c(Cl)c1)c1c(N)n(Cc2ccccc2)c(=O)[nH]c1=O	nt	i	i	i	nt	i	nt	nt
Nc1ccc(C(=O)N/N=C\C=C\c2cccc([N+](=O)[O-])c2)cc1	i	i	i	i	i	i	nt	nt
Cc1cc(=S)n(-c2ccccc2)n1C	i	i	i	i	i	6.97	i	i
N#Cc1cc2c(=O)n3ccccc3nc2n(Cc2cccnc2)c1=O	nt	i	i	i	nt	6.94	48.0	-44
c1cc2c3c(cccc3c1)C(N1CCN(C3=Nc4cccc5cccc3c45)CC1)=N2	i	nt	nt	nt	i	nt	nt	nt
CCOC(=O)N1CCN(C(=O)c2ccc(CSc3ccc(Cl)cc3)cc2)CC1	i	nt	nt	i	i	nt	nt	nt
Cn1c(=O)c2c(nc(CN3CCCCC3)n2CCc2ccccc2)n(C)c1=O	i	i	i	i	i	12	47	i
CCOC(=O)c1c(N)c2cc([N+](=O)[O-])ccc2n1C	i	i	i	i	i	i	nt	nt
COc1ccc(N)c2c1C(=O)c1ccccc1C2=O	i	i	i	i	i	7.44	47.9	-53.9
Cc1ccc(OCCC(=O)NNC(=O)c2nn(C)c(=O)c3ccccc23)cc1	nt	nt	nt	i	nt	nt	nt	nt
Cn1c(CNC(=O)CNC(=O)Cc2ccccc2)cc(=O)n(C)c1=O	i	i	i	i	i	i	nt	nt
FC(F)Sc1ccc(-n2c(-c3ccc(Cl)cc3)c[n+]3c2CCC3)cc1	i	i	i	i	i	6.3	30	-35
COc1ccc(C2=NC(C)(C)Cc3cc(OC)c(OC)cc32)cc1	i	i	i	i	i	8.28	66.8	-84
CCN1CCN(c2cc(C)c3cc(NC(=S)NCc4cccs4)ccc3n2)CC1	i	i	i	i	i	i	21	-41
Cc1nn(-c2ccccc2)c2ncc(C(=O)c3cc(Cl)ccc3O)cc12	i	i	i	i	i	i	nt	nt
COc1cc(F)c(S(=O)(=O)N2CCOc3ccccc32)cc1OC	i	i	i	i	i	i	nt	nt
C[C@H]1COC(=O)[C@H](CC(=O)OC(C)(C)C)C/C=C\C[C@@H](CC(=O)N[C@@H](CO)Cc2ccccc2)C(=O)N1	nt	nt	nt	i	nt	nt	nt	nt
Oc1ccc(-c2nc3cnccn3c2Nc2ccc3c(c2)OCCO3)cc1	i	i	i	i	i	8.3	i	i
C[n+]1ccc(C(=O)NCCC[N+](C)(C)C)cc1/C=N/O	i	i	i	i	i	7.3	44	-31
CCOC(=O)C[C@H]1c2cc(C(F)(F)F)ccc2S(=O)(=O)N1Cc1ccccc1	nt	i	i	i	nt	i	i	i
CCN1CCN(CC(=O)c2c(C)n(C)c3ccc(OC)cc23)CC1	i	i	i	i	i	i	53	-33
Cc1ccc(CN2CCSc3ccc(C(=O)NCc4cccnc4)cc32)cc1	i	i	i	i	i	6.9	29	i
CCCCn1c(N)c(N(CCC(C)C)C(=O)C2CCCN(C(=O)c3ccc(Cl)cc3)C2)c(=O)[nH]c1=O (configuration not stated)	nt	i	i	i	nt	8.8	12	i
O=C(Nc1nc2ccccc2n1CCN1CCCCC1)c1ccco1	i	i	i	i	i	8.1	29	-41
SMILES	VIM-2 inhibitor	CHT block	ANO1 block	ANO1 activ	IMP-1 inhibitor	CHT allo act	CHT act confirm	HEK293 MP dye
COc1ccc(C(C)=O)cc1CSc1nc2ccccc2c(=O)n1-c1ccccc1C	i	i	i	i	i	i	24.6	i
Cc1nnc(Sc2cc(C(=O)NCCCN(C)Cc3ccccc3)c3ccccc3n2)s1	i	i	i	i	i	6.5	24	-29
CN1CCN(Cc2nc3c(c(=O)n(C)c(=O)n3C)n2CCCc2ccccc2)CC1	i	i	i	i	i	8	48	-36
CC1Cc2cc(S(=O)(=O)N3CCN(c4ccccc4)CC3)ccc2N1C(=O)C1CC1 (configuration not stated)	i	i	i	i	i	i	nt	nt
COc1ccc(C2Nc3ccccc3C(=O)N2c2ccc(C)cc2)cc1Cn1nnc2ccccc21 (configuration not stated)	i	i	i	i	i	i	10.3	i
O=C(C1CCC1)N1CCCc2cc(S(=O)(=O)N3CCN(c4ccccc4)CC3)ccc21	i	i	i	i	i	i	nt	nt
CC1CC(C)CN(CCCNC(=O)COc2cc(=O)n(C)c3ccccc23)C1 (configuration not stated)	i	i	i	i	i	i	17	-28
CC1=CC(C)C(C(=O)O)C(C(=O)Nc2cccnc2)C1 (configuration not stated)	i	i	i	i	i	i	nt	nt
Clc1ccc2c(N3CCOCC3)ccnc2c1	i	i	i	i	i	i	50	-50
CC(C)NC(=O)CN(Cc1ccc(F)cc1)C(=O)CCC(=O)Nc1ccccn1	i	i	i	i	i	i	nt	nt
Cc1cc(Cl)cc(C)c1OCCOCCNCc1ccccc1	i	i	i	i	i	i	nt	nt
COC(CNC(=O)CN1CCN(Cc2ccccc2F)C1=O)OC	i	i	i	i	i	i	nt	nt
COc1ccccc1/C=C/C(=O)Nc1ccc(S(=O)(=O)Nc2cc(C)on2)cc1	i	i	i	i	i	i	nt	nt
COc1cc(OC)c(-c2nc3cnccc3n2C)cc1OC	i	i	i	i	i	6.6	55	-53
CCCCN=c1scc(-c2ccc3c(c2)NC(=O)CO3)n1N=C1CCCC1	i	i	i	i	i	i	nt	nt
Cc1ccc(O)c(C(=O)c2cnn(C(=O)Cc3csc(C)n3)c2)c1	i	i	i	i	i	i	37	-43
O=C(C1=C(O)C(=O)N(CC2CCCO2)C1c1cccc(Cl)c1)c1ccco1 (configuration not stated)	i	i	i	i	i	i	nt	nt
O=C(CSC1=NCCN1)Nc1cccc([N+](=O)[O-])c1	i	i	i	i	i	6.7	51	-45
COc1ccc(NC(=O)COC(=O)C2CCN(S(=O)(=O)c3ccccc3)CC2)cc1Cl	nt	i	i	i	nt	i	nt	nt
Cc1cc(N2CCN(C)CC2)nc2ccc(NC(=O)c3ccc(Br)o3)cc12	i	i	i	i	i	i	44	-30
CC(NC(=O)c1ccco1)C(=O)OCC(=O)N1CCCCCC1 (configuration not stated)	nt	nt	nt	i	nt	nt	nt	nt
